# From ChEMBL document CHEMBL1926521, “Arylcyanoacrylamides as inhibitors of the Dengue and West Nile virus proteases” (Bioorg Med Chem, 2011)
# The source made the active and inactive calls. The rule behind the calls is not given here.
# Columns and labels:
# Dengue virus [1] = experiment: Inhibition of Dengue virus NS2B-NS3 protease expressed in Escherichia coli BL21 lambda (DE3) using Abz-NleKRRS-3-(NO2)Y as substrate at 50 uM preincubated for 15 mins before substrate addition measured up to 15 mins by spectrofluorimetry
# In short: (§1)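 Single-concentration screen against His-tagged NS2B-NS3 protease (Ni²⁺-affinity purified from E. coli). Enzyme was 100 nM for Dengue or 150 nM for West Nile. Inhibitor at 50 µM was preincubated 15 min with enzyme, then internally quenched FRET substrate (final 50 µM) was added. Read at ex 320/em 405 nm for 15 min. Rate taken as RFU/s; % inhibition is the mean of triplicates.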
# West Nile virus = experiment: Inhibition of West Nile virus NS2B-NS3 protease expressed in Escherichia coli BL21 lambda (DE3) using Abz-GLKRGG-3-(NO2)Y as substrate at 50 uM preincubated for 15 mins before substrate addition measured up to 15 mins by spectrofluorimetry; in short: as §1
# Prothrombin [2] = target: T1, Prothrombin (Homo sapiens, UniProt P00734); experiment: Inhibition of human thrombin using Boc-VPR-AMC as substrate at 25 uM preincubated for 15 mins before substrate addition measured up to 10 mins by spectrofluorimetry
# [3] = Inhibition of Dengue virus NS2B-NS3 protease expressed in Escherichia coli BL21 lambda (DE3) using Abz-NleKRRS-3-(NO2)Y as substrate compound preincubated for 15 mins before substrate addition measured up to 15 mins by spectrofluorimetry
# [4] = Inhibition of West Nile virus NS2B-NS3 protease expressed in Escherichia coli BL21 lambda (DE3) using Abz-GLKRGG-3-(NO2)Y compound preincubated for 15 mins before substrate addition measured up to 15 mins by spectrofluorimetry
# Prothrombin [5] = target: T1, Prothrombin; experiment: Inhibition of human thrombin using Boc-VPR-AMC as substrate compound preincubated for 15 mins before substrate addition measured up to 10 mins by spectrofluorimetry
# Dengue virus [6] = experiment: Binding affinity to Dengue virus NS2B-NS3 protease catalytic center assessed as quenching of Trp50 intrinsic fluorescence
# Dengue virus [7] = experiment: Binding affinity to Dengue virus NS2B-NS3 protease catalytic center assessed as quenching of Trp50 intrinsic fluorescence in presence of aprotinin
# [8] = Selectivity ratio of Ki for human thrombin to Ki for Dengue virus NS2B-NS3 protease
# [9] = Selectivity ratio of Ki for human thrombin to Ki for West Nile virus NS2B-NS3 protease
inhibition (Dengue virus [1]) [%],inhibition (West Nile virus) [%],inhibition (Prothrombin [2]),Ki (Prothrombin [5]) [µM],Activity (Dengue virus [6]),Activity (Dengue virus [7]),Ratio Ki [8],Ratio Ki [9],Compound,Ki [3] [µM],Ki [4] [µM]
10.5,24,47%,23.4,–,–,–,–,N#C/C(=C\c1ccc(N2CCOCC2)o1)C(=O)NC1CC1,184,> 200
28.2,46.3,14.4%,165,Active,inactive,–,–,CC(C)c1ccc(/C=C(\C#N)C(=O)NCC2CCCO2)cc1 (stereo not drawn),98.1,101
11.6,15.9,13.6%,–,–,–,–,–,N#C/C(=C\c1ccc(Br)cc1)C(N)=O,–,–
18.5,20.5,9.7%,–,–,–,–,–,N#C/C(=C\c1cccc(N2CCOCC2)c1)C(=O)NC1CC1,–,–
10.4,7.7,7.4%,–,–,–,–,–,N#C/C(=C\c1ccccc1N1CCOCC1)C(N)=O,–,–
15.7,18.1,9.8%,–,–,–,–,–,N#C/C(=C\c1cccc(O)c1)C(N)=O,–,–
23.3,28.1,19.8%,–,–,–,–,–,CN(C)c1ccc(/C=C(\C#N)C(=O)NCC2CCCO2)cc1 (stereo not drawn),–,–
51.7,55,24.4%,102,–,–,2.8,2.3,N#C/C(=C\c1ccc(O)cc1)C(N)=O,35.7,44.6

# Continued, molecule first:
Compound,inhibition (Dengue virus [1]) [%],inhibition (West Nile virus) [%],inhibition (Prothrombin [2]),Ki (Prothrombin [5]) [µM],Activity (Dengue virus [6]),Activity (Dengue virus [7]),Ratio Ki [8],Ratio Ki [9],Ki [3] [µM],Ki [4] [µM]
N#C/C(=C\c1cccs1)C(N)=O,28.4,23.9,15.7%,–,–,–,–,–,–,–
CC(=O)Oc1ccc(/C=C(\C#N)C(N)=O)cc1,43.1,28.8,24.4%,–,–,–,–,–,–,–
CC(C)c1ccc(/C=C(\C#N)C(=O)NCc2ccccn2)cc1,24.9,39.5,11.6%,–,–,–,–,–,–,–
N#C/C(=C\c1ccc(C#N)cc1)C(N)=O,13.3,20,10.6%,–,–,–,–,–,–,–
N#C/C(=C\c1ccc(Cl)s1)C(N)=O,22,23.8,27.9%,–,–,–,–,–,–,–
CN(C)c1ccc(/C=C/CC(C#N)C(=O)NC2CC2)cc1 (stereo not drawn),9,37,6.7%,–,–,–,–,–,–,–
CN(C)c1ccc(/C=C(\C#N)C(=O)NCc2ccccn2)cc1,25.3,21.3,inactive,–,–,–,–,–,–,–
